# Measurements from ChEMBL document CHEMBL1123178, “Preparation and evaluation of radioiodinated (iodophenyl)cholines and their morpholinium and piperidinium analogues as myocardial perfusion imaging agents” (J Med Chem, 1986).
# Columns and labels:
# [1] = Distribution in the heart after 90 min of intravenous administration; assay type: ADME, tissue-based; settings: 1.5 h
# Method in brief: (§1)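 Swiss white mice (20-25 g) anesthetized with sodium pentobarbital (80 mg/kg ip), then given 0.1-0.2 mL (74 kBq) of radioiodinated compound or 201Tl+ by tail-vein injection. Four mice per time point were killed by cardiac puncture/exsanguination at 5, 15, 30 and 60 min (some also at 90 and 120 min). Organs were excised, washed, blotted and weighed, blood was sampled, and radioactivity was counted against injection standards. Values are percent injected dose/g.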
# [2] = Distribution in the spleen after 90 min of intravenous administration; assay type: ADME, tissue-based; settings: 1.5 h; method in brief: as §1
# [3] = Distribution in the kidneys after 5 min of intravenous administration; assay type: ADME, tissue-based, Kidney; method in brief: as §1
# [4] = Distribution in the bone after 90 min of intravenous administration; assay type: ADME, tissue-based, Bone element; settings: 1.5 h; method in brief: as §1
# [5] = Distribution in the lung after 30 min of intravenous administration; assay type: ADME, tissue-based; settings: 0.5 h; method in brief: as §1
# [6] = Distribution in the muscle after 90 min of intravenous administration; assay type: ADME, tissue-based, Muscle tissue; settings: 1.5 h; method in brief: as §1
# [7] = Distribution in the blood after 120 min of intravenous administration; assay type: ADME, tissue-based; settings: 2 h; method in brief: as §1
# [8] = Distribution in the bone after 15 min of intravenous administration; assay type: ADME, tissue-based, Bone element; settings: 0.25 h; method in brief: as §1
# [9] = Distribution in the blood after 60 min of intravenous administration; assay type: ADME, tissue-based; settings: 1 h; method in brief: as §1
# [10] = Distribution in the blood after 30 min of intravenous administration; assay type: ADME, tissue-based; settings: 0.5 h; method in brief: as §1
# [11] = Distribution in the muscle after 60 min of intravenous administration; assay type: ADME, tissue-based, Muscle tissue; settings: 1 h; method in brief: as §1
# [12] = Distribution in the blood after 5 min of intravenous administration; assay type: ADME, tissue-based; method in brief: as §1
# [13] = Distribution in the kidneys after 90 min of intravenous administration; assay type: ADME, tissue-based, Kidney; settings: 1.5 h; method in brief: as §1
# [14] = Distribution in the spleen after 15 min of intravenous administration; assay type: ADME, tissue-based; settings: 0.25 h; method in brief: as §1
# [15] = Distribution in the bone after 30 min of intravenous administration; assay type: ADME, tissue-based, Bone element; settings: 0.5 h; method in brief: as §1
# [16] = Distribution in the kidneys after 60 min of intravenous administration; assay type: ADME, tissue-based, Kidney; settings: 1 h; method in brief: as §1
# [17] = Distribution in the lung after 15 min of intravenous administration; assay type: ADME, tissue-based; settings: 0.25 h; method in brief: as §1
# [18] = Distribution in the heart after 120 min of intravenous administration; assay type: ADME, tissue-based; settings: 2 h; method in brief: as §1
# [19] = Distribution in the liver after 5 min of intravenous administration; assay type: ADME, tissue-based; method in brief: as §1
# [20] = Distribution in the spleen after 60 min of intravenous administration; assay type: ADME, tissue-based; settings: 1 h; method in brief: as §1
# [21] = Distribution in the blood after 90 min of intravenous administration; assay type: ADME, tissue-based; settings: 1.5 h; method in brief: as §1
# [22] = Distribution in the muscle after 5 min of intravenous administration; assay type: ADME, tissue-based, Muscle tissue; method in brief: as §1
# [23] = Distribution in the liver after 15 min of intravenous administration; assay type: ADME, tissue-based; settings: 0.25 h; method in brief: as §1
# [24] = Distribution in the kidneys after 120 min of intravenous administration; assay type: ADME, tissue-based, Kidney; settings: 2 h; method in brief: as §1
# [25] = Distribution in the liver after 90 min of intravenous administration; assay type: ADME, tissue-based; settings: 1.5 h; method in brief: as §1
# [26] = Distribution in the spleen after 120 min of intravenous administration; assay type: ADME, tissue-based; settings: 2 h; method in brief: as §1
# [27] = Distribution in the muscle after 120 min of intravenous administration; assay type: ADME, tissue-based, Muscle tissue; settings: 2 h; method in brief: as §1
# [28] = Distribution in the bone after 60 min of intravenous administration; assay type: ADME, tissue-based, Bone element; settings: 1 h; method in brief: as §1
# Mus musculus = assay: Distribution in the muscle after 30 min of intravenous administration; assay type: ADME, organism-based, Muscle tissue; settings: in vivo, 0.5 h; method in brief: as §1
# [29] = Distribution in the muscle after 15 min of intravenous administration; assay type: ADME, tissue-based, Muscle tissue; settings: 0.25 h; method in brief: as §1
# [30] = Distribution in the lung after 60 min of intravenous administration; assay type: ADME, tissue-based; settings: 1 h; method in brief: as §1
# [31] = Distribution in the spleen after 30 min of intravenous administration; assay type: ADME, tissue-based; settings: 0.5 h; method in brief: as §1
# [32] = Distribution in the spleen after 5 min of intravenous administration; assay type: ADME, tissue-based; method in brief: as §1
# [33] = Distribution in the liver after 30 min of intravenous administration; assay type: ADME, tissue-based; settings: 0.5 h; method in brief: as §1
# [34] = Distribution in the heart after 30 min of intravenous administration; assay type: ADME, tissue-based; settings: 0.5 h; method in brief: as §1
# [35] = Distribution in the kidneys after 15 min of intravenous administration; assay type: ADME, tissue-based, Kidney; settings: 0.25 h; method in brief: as §1
# [36] = Distribution in the liver after 60 min of intravenous administration; assay type: ADME, tissue-based; settings: 1 h; method in brief: as §1
# [37] = Distribution in the bone after 5 min of intravenous administration; assay type: ADME, tissue-based, Bone element; method in brief: as §1
# [38] = Distribution in the heart after 5 min of intravenous administration; assay type: ADME, tissue-based; method in brief: as §1
# [39] = Distribution in the heart after 60 min of intravenous administration; assay type: ADME, tissue-based; settings: 1 h; method in brief: as §1
# [40] = Distribution in the lung after 90 min of intravenous administration; assay type: ADME, tissue-based; settings: 1.5 h; method in brief: as §1
# [41] = Distribution in the lung after 5 min of intravenous administration; assay type: ADME, tissue-based; method in brief: as §1
# [42] = Distribution in the liver after 120 min of intravenous administration; assay type: ADME, tissue-based; settings: 2 h; method in brief: as §1
# [43] = Distribution in the lung after 120 min of intravenous administration; assay type: ADME, tissue-based; settings: 2 h; method in brief: as §1
# [44] = Distribution in the blood after 15 min of intravenous administration; assay type: ADME, tissue-based; settings: 0.25 h; method in brief: as §1
# [45] = Distribution in the bone after 120 min of intravenous administration; assay type: ADME, tissue-based, Bone element; settings: 2 h; method in brief: as §1
# [46] = Distribution in the heart after 15 min of intravenous administration; assay type: ADME, tissue-based; settings: 0.25 h; method in brief: as §1
# [47] = Distribution in the kidneys after 30 min of intravenous administration; assay type: ADME, tissue-based, Kidney; settings: 0.5 h; method in brief: as §1
compound,measurement,setting,value
C[N+]1(CCOc2cccc(I)c2)CCCCC1,Distribution,[1],18.1%
same,Distribution,[2],2.1%
same,Distribution,[3],40.1%
same,Distribution,[4],1.3%
same,Distribution,[5],4.6%
same,Distribution,[6],1%
same,Distribution,[7],1.4%
same,Distribution,[8],2%
same,Distribution,[9],1.5%
same,Distribution,[10],1.9%
same,Distribution,[11],1%
same,Distribution,[12],1.9%
same,Distribution,[13],5.3%
same,Distribution,[14],3.6%
same,Distribution,[15],2%
same,Distribution,[16],7.4%
same,Distribution,[17],5.5%
same,Distribution,[18],17.7%
same,Distribution,[19],12.5%
same,Distribution,[20],2.6%
same,Distribution,[21],1.2%
same,Distribution,[22],0.9%
same,Distribution,[23],4.9%
same,Distribution,[24],6%
same,Distribution,[25],2.3%
same,Distribution,[26],2.1%
same,Distribution,[27],1.1%
same,Distribution,[28],1.5%
same,Distribution,Mus musculus,1.1%
same,Distribution,[29],1%
same,Distribution,[30],3.4%
same,Distribution,[31],3.4%
same,Distribution,[32],5%
same,Distribution,[33],4.1%
same,Distribution,[34],23.1%
same,Distribution,[35],24%
same,Distribution,[36],2.4%
same,Distribution,[37],1.6%
same,Distribution,[38],20%
same,Distribution,[39],19.5%
same,Distribution,[40],2.7%
same,Distribution,[41],7.3%
same,Distribution,[42],2%
same,Distribution,[43],2.6%
same,Distribution,[44],2.4%
same,Distribution,[45],1.3%
same,Distribution,[46],21.6%
same,Distribution,[47],14.1%
